According to ChEMBL document CHEMBL3271988, “Nitrogen analogues of 1,4-benzoquinones. Activities against the ascitic sarcoma 180 of mice” (J Med Chem, 1978):
Activity calls are given as the source filed them. The calls are words filed in the database; no cut-off is given here.

How the values were obtained:
Sarcoma-180 [1] = test: Antitumor activity against mouse Sarcoma 180 cells allografted in Swiss mouse assessed as weight gain at 150 mg/kg, ip three doses were given at 24 hrs interval starting 24 hrs after allograft injection measured after 3 days relative to control; type: functional; settings: route intraperitoneal
How it was run: (§1)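 Ascitic sarcoma 180 model in Swiss mice: 10^6 cells ip, then three ip doses at 24-h intervals beginning 24 h later. Mice were weighed 1 day after cell injection and again 3 days later (24 h after the third dose). Percent weight gain of treated mice was compared with saline-treated controls on the same schedule.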

Sarcoma-180 [2] = test: Antitumor activity against mouse Sarcoma 180 cells allografted in Swiss mouse assessed as survival at 150 mg/kg, ip three doses were given at 24 hrs interval starting 24 hrs after allograft injection measured after 5 days; type: functional, organism-based; design: dose 150 mg/kg
How it was run: (§2)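 Swiss mice were injected ip with 10^6 ascitic sarcoma 180 cells. Three daily ip doses followed, the first 24 h after cell injection. The read-out was the number of mice surviving at 5 days, out of 6 treated.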

Sarcoma-180 [3] = test: Antitumor activity against mouse Sarcoma 180 cells allografted in Swiss mouse assessed as survival time at 150 mg/kg, ip three doses were given at 24 hrs interval starting 24 hrs after allograft injection relative to control; type: functional; settings: route intraperitoneal
How it was run: (§3)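 Swiss mice inoculated ip with 10^6 ascitic sarcoma 180 cells. Compound given ip daily ×3 at 24-h intervals, starting 24 h after inoculation. Controls received isotonic saline on the same schedule; 6 mice per group. Mice alive at 60 days counted as 60 days in mean survival (±SD).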

[4] = Redox potential of the compound in alcohol-water solution; settings: buffer
Sarcoma-180 [5] = test: Antitumor activity against mouse Sarcoma 180 cells allografted in Swiss mouse assessed as cure at 150 mg/kg, ip three doses were given at 24 hrs interval starting 24 hrs after allograft injection measured after 60 days; type: functional, organism-based; design: dose 150 mg/kg
How it was run: (§4)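 Swiss mice given 10^6 ascitic sarcoma 180 cells ip. Starting 24 h later, three ip doses were given 24 h apart. Controls got isotonic salt solution on the same schedule. A cure was a mouse alive with no evidence of cancer cells 60 days after cell injection, reported per 6 mice.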

Sarcoma-180 [6] = test: Antitumor activity against mouse Sarcoma 180 cells allografted in Swiss mouse at 150 mg/kg, ip three doses were given at 24 hrs interval starting 24 hrs after allograft injection relative to control; type: functional; settings: route intraperitoneal
How it was run: (§5)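 Swiss mice received 10^6 ascitic sarcoma 180 cells ip, then three ip doses 24 h apart starting at 24 h. Controls got isotonic salt solution on the same schedule. T/C% is mean survival time of treated over controls (6 mice per group).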

[7] = Acute toxicity in single ip dosed Swiss mouse assessed as death up to 5 days; type: organism-based; settings: in vivo
How it was run: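 Male Swiss mice given one ip dose. LD50 taken as the single dose killing 50% of animals within 5 days.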

Sarcoma-180 [8] = test: Antitumor activity against mouse Sarcoma 180 cells allografted in Swiss mouse assessed as weight gain at 3 mg/kg, ip three doses were given at 24 hrs interval starting 24 hrs after allograft injection measured after 3 days relative to control; type: functional; settings: route intraperitoneal; how it was run: as §1
Sarcoma-180 [9] = test: Antitumor activity against mouse Sarcoma 180 cells allografted in Swiss mouse at 3 mg/kg, ip three doses were given at 24 hrs interval starting 24 hrs after allograft injection relative to control; type: functional; settings: route intraperitoneal; how it was run: as §5
Sarcoma-180 [10] = test: Antitumor activity against mouse Sarcoma 180 cells allografted in Swiss mouse assessed as survival time at 3 mg/kg, ip three doses were given at 24 hrs interval starting 24 hrs after allograft injection relative to control; type: functional; settings: route intraperitoneal; how it was run: as §3
Sarcoma-180 [11] = test: Antitumor activity against mouse Sarcoma 180 cells allografted in Swiss mouse assessed as survival at 3 mg/kg, ip three doses were given at 24 hrs interval starting 24 hrs after allograft injection measured after 5 days; type: functional, organism-based; design: dose 3 mg/kg; how it was run: as §2
Sarcoma-180 [12] = test: Antitumor activity against mouse Sarcoma 180 cells allografted in Swiss mouse assessed as weight gain at 20 mg/kg, ip three doses were given at 24 hrs interval starting 24 hrs after allograft injection measured after 3 days relative to control; type: functional; settings: route intraperitoneal; how it was run: as §1
Sarcoma-180 [13] = test: Antitumor activity against mouse Sarcoma 180 cells allografted in Swiss mouse at 20 mg/kg, ip three doses were given at 24 hrs interval starting 24 hrs after allograft injection relative to control; type: functional; settings: route intraperitoneal; how it was run: as §5
[14] = Half life of the compound in water at pH 7 at 25 degC by spectrophotometry; type: physicochemical
How it was run: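 Compound dissolved in absolute ethanol, then diluted into 0.01 M Tris buffer brought to pH 7 with HCl, 25 °C. Absorbance at λmax followed over hours or days; log absorbance vs time fitted by least squares, rate constant and half-time taken from the slope.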

Sarcoma-180 [15] = test: Antitumor activity against mouse Sarcoma 180 cells allografted in Swiss mouse assessed as survival time at 20 mg/kg, ip three doses were given at 24 hrs interval starting 24 hrs after allograft injection relative to control; type: functional; settings: route intraperitoneal; how it was run: as §3
Sarcoma-180 [16] = test: Antitumor activity against mouse Sarcoma 180 cells allografted in Swiss mouse assessed as cure at 20 mg/kg, ip three doses were given at 24 hrs interval starting 24 hrs after allograft injection measured after 60 days; type: functional, organism-based; design: dose 20 mg/kg; how it was run: as §4
Sarcoma-180 [17] = test: Antitumor activity against mouse Sarcoma 180 cells allografted in Swiss mouse assessed as survival at 20 mg/kg, ip three doses were given at 24 hrs interval starting 24 hrs after allograft injection measured after 5 days; type: functional, organism-based; design: dose 20 mg/kg; how it was run: as §2
Sarcoma-180 [18] = test: Antitumor activity against mouse Sarcoma 180 cells allografted in Swiss mouse assessed as survival time at 15 mg/kg, ip three doses were given at 24 hrs interval starting 24 hrs after allograft injection relative to control; type: functional; settings: route intraperitoneal; how it was run: as §3
Sarcoma-180 [19] = test: Antitumor activity against mouse Sarcoma 180 cells allografted in Swiss mouse assessed as survival at 15 mg/kg, ip three doses were given at 24 hrs interval starting 24 hrs after allograft injection measured after 5 days; type: functional, organism-based; design: dose 15 mg/kg; how it was run: as §2
Sarcoma-180 [20] = test: Antitumor activity against mouse Sarcoma 180 cells allografted in Swiss mouse at 15 mg/kg, ip three doses were given at 24 hrs interval starting 24 hrs after allograft injection relative to control; type: functional; settings: route intraperitoneal; how it was run: as §5
Sarcoma-180 [21] = test: Antitumor activity against mouse Sarcoma 180 cells allografted in Swiss mouse assessed as weight gain at 15 mg/kg, ip three doses were given at 24 hrs interval starting 24 hrs after allograft injection measured after 3 days relative to control; type: functional; settings: route intraperitoneal; how it was run: as §1
Sarcoma-180 [22] = test: Antitumor activity against mouse Sarcoma 180 cells allografted in Swiss mouse assessed as survival at 60 mg/kg, ip three doses were given at 24 hrs interval starting 24 hrs after allograft injection measured after 5 days; type: functional, organism-based; design: dose 60 mg/kg; how it was run: as §2
Sarcoma-180 [23] = test: Antitumor activity against mouse Sarcoma 180 cells allografted in Swiss mouse at 60 mg/kg, ip three doses were given at 24 hrs interval starting 24 hrs after allograft injection relative to control; type: functional; settings: route intraperitoneal; how it was run: as §5
Sarcoma-180 [24] = test: Antitumor activity against mouse Sarcoma 180 cells allografted in Swiss mouse assessed as cure at 60 mg/kg, ip three doses were given at 24 hrs interval starting 24 hrs after allograft injection measured after 60 days; type: functional, organism-based; design: dose 60 mg/kg; how it was run: as §4
Sarcoma-180 [25] = test: Antitumor activity against mouse Sarcoma 180 cells allografted in Swiss mouse assessed as weight gain at 60 mg/kg, ip three doses were given at 24 hrs interval starting 24 hrs after allograft injection measured after 3 days relative to control; type: functional; settings: route intraperitoneal; how it was run: as §1
Sarcoma-180 [26] = test: Antitumor activity against mouse Sarcoma 180 cells allografted in Swiss mouse assessed as survival time at 60 mg/kg, ip three doses were given at 24 hrs interval starting 24 hrs after allograft injection relative to control; type: functional; settings: route intraperitoneal; how it was run: as §3
Sarcoma-180 [27] = test: Antitumor activity against mouse Sarcoma 180 cells allografted in Swiss mouse assessed as weight gain at 10 mg/kg, ip three doses were given at 24 hrs interval starting 24 hrs after allograft injection measured after 3 days relative to control; type: functional; settings: route intraperitoneal; how it was run: as §1
Sarcoma-180 [28] = test: Antitumor activity against mouse Sarcoma 180 cells allografted in Swiss mouse assessed as cure at 10 mg/kg, ip three doses were given at 24 hrs interval starting 24 hrs after allograft injection measured after 60 days; type: functional, organism-based; design: dose 10 mg/kg; how it was run: as §4
Sarcoma-180 [29] = test: Antitumor activity against mouse Sarcoma 180 cells allografted in Swiss mouse assessed as survival at 10 mg/kg, ip three doses were given at 24 hrs interval starting 24 hrs after allograft injection measured after 5 days; type: functional, organism-based; design: dose 10 mg/kg; how it was run: as §2
Sarcoma-180 [30] = test: Antitumor activity against mouse Sarcoma 180 cells allografted in Swiss mouse assessed as survival time at 10 mg/kg, ip three doses were given at 24 hrs interval starting 24 hrs after allograft injection relative to control; type: functional; settings: route intraperitoneal; how it was run: as §3
Sarcoma-180 [31] = test: Antitumor activity against mouse Sarcoma 180 cells allografted in Swiss mouse at 10 mg/kg, ip three doses were given at 24 hrs interval starting 24 hrs after allograft injection relative to control; type: functional; settings: route intraperitoneal; how it was run: as §5

With `O=C1C=C/C(=N/O)C(Br)=C1` the Activity (Sarcoma-180 [1]) was 6.4%, the Activity (Sarcoma-180 [2]) was “Active” and the Survival (Sarcoma-180 [3]) was 18.2 days. The Redox potential [4] was 0.532 V, the Activity (Sarcoma-180 [5]) was “inactive” and the T/C (Sarcoma-180 [6]) was 158%. The LD50 at 120 h [7] was 1090 mg/kg.
`CC(=O)NC1=C/C(=N\c2ccc(N(C)C)cc2)C=CC1=O` showed an Activity (Sarcoma-180 [8]) of 4.3%, a T/C (Sarcoma-180 [9]) of 194% and a Redox potential [4] of 0.58 V. The Survival (Sarcoma-180 [10]) was 26.8 days, the LD50 at 120 h [7] was 70 mg/kg and the Activity (Sarcoma-180 [11]) was “Active”.
Work on `CN(C)c1ccc(/N=C2/C=CC(=O)C(Cl)=C2)cc1` yielded an Activity (Sarcoma-180 [12]) of 9%, a T/C (Sarcoma-180 [13]) of 256% and a half-life [14] of 19.9 days. The Redox potential [4] was 0.658 V, the Survival (Sarcoma-180 [15]) was 33.3 days and the Activity (Sarcoma-180 [16]) was “inactive”. For the same compound, the LD50 at 120 h [7] was 100 mg/kg and the Activity (Sarcoma-180 [17]) was “Active”.
For `O=C1C=CC(=Nc2ccc([O-])cc2)C=C1.[Na+]`, the Survival (Sarcoma-180 [18]) was 32.8 days, the Activity (Sarcoma-180 [19]) was “Active” and the T/C (Sarcoma-180 [20]) was 214%. It also gave an Activity (Sarcoma-180 [21]) of -2.2% and an LD50 at 120 h [7] of 50 mg/kg.
For `COC1=C/C(=N\O)C=CC1=O`, the half-life [14] was 12.4 days, the Activity (Sarcoma-180 [22]) was “Active” and the Redox potential [4] was 0.521 V. The T/C (Sarcoma-180 [23]) was 173%, the Activity (Sarcoma-180 [24]) was “inactive” and the Activity (Sarcoma-180 [25]) was 1.9%. The LD50 at 120 h [7] was 120 mg/kg and the Survival (Sarcoma-180 [26]) was 18.5 days.
With `COC1=C/C(=N\c2ccc(N(C)C)cc2)C=CC1=O` the Activity (Sarcoma-180 [27]) was 1.9%, the Activity (Sarcoma-180 [28]) was “inactive” and the Redox potential [4] was 0.561 V. For the same compound, the Activity (Sarcoma-180 [29]) was “Active”, the Survival (Sarcoma-180 [30]) was 19.3 days and the LD50 at 120 h [7] was 25 mg/kg. For the same compound, the T/C (Sarcoma-180 [31]) was 181%.
